From ChEMBL document CHEMBL1129428 (J Med Chem, 1996)

What was measured:
[1] = tested on: Mus musculus; experiment: Anticonvulsant activity after intraperitoneal injection into mice measured in a maximal electroshock scree (MES) screen; format: functional
[2] = tested on: Mus musculus; experiment: Anticonvulsant activity after intraperitoneal injection into mice by using MES screen test after 0.5 hr; format: functional
[3] = tested on: Mus musculus; experiment: Compound was tested for toxicity after intraperitoneal injection into mice by using toxicity screen test after 4 hr; format: organism-based; conditions: in vivo, ip
Summary of the method: (§1)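 Mice injected intraperitoneally at 30, 100 and 300 mg/kg and examined 0.5 and 4 h afterwards. Each entry is the minimum dose giving activity (MES protection, scPTZ protection, or rotorod failure for neurotoxicity) in half or more of the mice. Activity is called absent if nothing occurs at 300 mg/kg.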

[4] = tested on: Rattus norvegicus; experiment: Compound was tested for anticonvulsant activity after Oral Administration into Rats by using MES screen test after 4h,dose 50 mg/kg; number of rats out of four which were protected; format: functional
Summary of the method: (§2)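 Rats received the compound orally. […] Rats were tested in the MES screen at 0.25, 0.5, 1, 2 and 4 h. Each value is the number of rats protected out of 4. The test followed NINDS procedures.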

[5] = tested on: Rattus norvegicus; experiment: Compound was tested for anticonvulsant activity after Oral Administration into Rats by using MES screen test after 1h,dose 50 mg/kg; number of rats out of four which were protected; format: functional; summary of the method: as §2
[6] = tested on: Rattus norvegicus; experiment: Compound was tested for anticonvulsant activity after Oral Administration into Rats by using MES screen test after 2h,dose 50 mg/kg; number of rats out of four which were protected; format: functional; summary of the method: as §2
[7] = tested on: Rattus norvegicus; experiment: Compound was tested for anticonvulsant activity after Oral Administration into Rats by using MES screen test after 0.25h,dose 50 mg/kg; No activity was demonstarted; format: functional, organism-based; design: dose 50 mg/kg; summary of the method: as §2
[8] = tested on: Rattus norvegicus; experiment: Compound was tested for anticonvulsant activity after Oral Administration into Rats by using MES screen test after 0.5h,dose 50 mg/kg; number of rats out of four which were protected.; format: functional; summary of the method: as §2
[9] = Partition coefficient (logP); format: physicochemical; conditions: octanol/water
Summary of the method: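 Partition between 1-octanol and buffer at pH 7.4, with solutions prepared in 1-octanol before buffer is added. Quantified by UV, using λmax and ε values measured in 1-octanol.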

[10] = Compound was tested for toxicity after oral administration in rat by using neurotoxicity screen test after 0.25-24 hr; format: organism-based; conditions: in vivo
Summary of the method: (§3)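 Rat neurotoxicity after oral dosing, observed at 0.25, 0.5, 1, 2, 4, 6, 8 and 24 h (8 h omitted for one compound).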

[11] = tested on: Mus musculus; experiment: Compound was tested for anticonvulsant activity after intraperitoneal injection into mice by using scPTZ screen test after 1 hr; format: functional; conditions: ip
Summary of the method: (§4)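 Quantitative intraperitoneal mouse testing in the MES, scPTZ or rotorod neurotoxicity screens at the peak time given for each compound (0.25–2 h). ED50 or TD50 reported in mg/kg with 95% CI and slope (SE).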

[12] = Compound was tested for toxicity after intraperitoneal injection into mice by using neurotoxicity screen test after 2 hr; format: organism-based; conditions: mouse, in vivo, ip; summary of the method: as §4
[13] = tested on: Rattus norvegicus; experiment: Compound was tested for anticonvulsant activity after Oral Administration into rat by using MES screen test after 4 hr; format: functional
Summary of the method: (§5)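 Rats dosed orally, typically at 50 mg/kg first, then mostly 12.5 mg/kg (some compounds at 30 mg/kg), and tested by maximal electroshock. Four rats per compound, scored at 0.25, 0.5, 1, 2 and 4 h as the number of rats protected out of 4.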

[14] = tested on: Mus musculus; experiment: Compound was tested for anticonvulsant activity after intraperitoneal injection into mice by using MES screen test after 1 hr; format: functional; conditions: ip; summary of the method: as §4
[15] = tested on: Rattus norvegicus; experiment: Compound was tested for anticonvulsant activity after Oral Administration into Rats by using MES screen test after 0.5h,dose 50 mg/kg; No activity was demonstarted; format: functional, organism-based; design: dose 50 mg/kg; summary of the method: as §2
[16] = tested on: Rattus norvegicus; experiment: Compound was tested for anticonvulsant activity after Oral Administration into Rats by using MES screen test after 0.5h,dose 50 mg/kg; number of rats out of four which were protected; format: functional; summary of the method: as §2
[17] = Compound was tested for […] after intraperitoneal injection into mice by using neurotoxicity screen test after 2 hr; format: organism-based; conditions: mouse, in vivo, ip; summary of the method: as §4
[18] = Protection index = TD50/ED50; format: ADME; conditions: read-out: PI
[19] = tested on: Rattus norvegicus; experiment: Compound was tested for anticonvulsant activity after Oral Administration into Rats by using MES screen test after 0.25h,dose 50 mg/kg; number of rats out of four which were protected; format: functional; summary of the method: as §2
[20] = tested on: Mus musculus; experiment: Anticonvulsant activity after intraperitoneal injection into mice by using scPTZ screen test after 4 hr; format: functional
[21] = tested on: Mus musculus; experiment: Compound was tested for anticonvulsant activity after intraperitoneal injection into mice by using scPTZ screen test after 0.5 hr; format: functional; conditions: ip; summary of the method: as §1
[22] = tested on: Mus musculus; experiment: Anticonvulsant activity after intraperitoneal injection into mice by using scPTZ screen after 0.5 hr; format: functional
[23] = tested on: Rattus norvegicus; experiment: Compound was tested for anticonvulsant activity after Oral Administration into rat by using MES screen test after 2 hr; format: functional; summary of the method: as §5
[24] = tested on: Rattus norvegicus; experiment: Compound was tested for anticonvulsant activity after Oral Administration into Rats by using MES screen test after 0.25h,dose 12.5 mg/kg; number of rats out of four which were protected; format: functional; summary of the method: as §2
[25] = Compound was tested for toxicity after oral administration in rat by using neurotoxicity screen test after 4 hr; format: organism-based; conditions: in vivo; summary of the method: as §3
[26] = tested on: Mus musculus; experiment: Toxicity after intraperitoneal injection into mice by using toxicity screen test after 0.5 hr; format: organism-based; conditions: in vivo, ip; summary of the method: as §1
[27] = tested on: Rattus norvegicus; experiment: Compound was tested for anticonvulsant activity after Oral Administration into Rats by using MES screen test after 1h,dose 12.5 mg/kg; number of rats out of four which were protected; format: functional; summary of the method: as §2
[28] = tested on: Rattus norvegicus; experiment: Anticonvulsant activity after oral administration into rats; format: functional; design: concentration or dose not given beside the values
[29] = tested on: Rattus norvegicus; experiment: Compound was tested for anticonvulsant activity after Oral Administration into Rats by using MES screen test after 2h,dose 12.5 mg/kg; number of rats out of four which were protected; format: functional; summary of the method: as §2
[30] = tested on: Rattus norvegicus; experiment: Compound was tested for anticonvulsant activity after Oral Administration into Rats by using MES screen test after 4h,dose 12.5 mg/kg; number of rats out of four which were protected; format: functional; summary of the method: as §2

| SMILES | Dose [1] [mg/kg] | Dose [2] [mg/kg] | Dose [3] [mg/kg] | Activity [4] | Activity [5] | Activity [6] | Activity [7] | Activity [8] | logP [9] | TD50 [10] [mg/kg] | ED50 [11] [mg/kg] | TD50 at 2 h [12] [mg/kg] | ED50 [13] [mg/kg] | ED50 [14] [mg/kg] | Dose [22] [mg/kg] | other results |
| --- | --- | --- | --- | --- | --- | --- | --- | --- | --- | --- | --- | --- | --- | --- | --- | --- |
| NC(=O)N/N=C/c1ccc(Oc2ccc(Cl)c(Cl)c2)cc1 | 30 | 300 | 300 | 4 | 4 | 4 | No activity | 2 | – | – | – | – | – | – | – | – |
| COc1ccc(Oc2ccc(/C=N/NC(N)=O)cc2)cc1 | 100 | 100 | 300 | 4 | 4 | 4 | No activity | 4 | 1.29 | – | – | – | – | – | – | – |
| NC(=O)N/N=C/c1ccc(Sc2ccccc2)cc1 | 30 | 30 | 300 | 4 | 4 | 4 | No activity | 4 | – | > 496 | > 46 | 181 | 4.29 | 15.6 | – | – |
| NC(=O)N/N=C\c1ccccc1Oc1ccccc1 | – | – | – | 1 | 2 | 1 | No activity | – | – | – | – | – | – | – | – | Activity [15]: No activity |
| NC(=O)N/N=C/c1ccc(Oc2ccc(F)c(F)c2)cc1 | 30 | 100 | – | 4 | 4 | 4 | – | – | 2.76 | > 500 | – | – | 2.37 | 14.5 | 30 | Activity [16]: 4; TD50 at 2 h [17]: 94.8 mg/kg; selectivity ratio [18]: 1.3; Activity [19]: 2; Dose [20]: 300 mg/kg; ED50 [21]: 72.8 mg/kg |
| NC(=O)N/N=C/c1ccc(Sc2ccc(F)cc2)cc1 | 30 | 30 | 100 | – | – | – | – | – | 2.8 | – | > 120 | 88 | – | 12.4 | 30 | ED50 [23]: 4.98 mg/kg; Activity [24]: 1; TD50 at 4 h [25]: 183 mg/kg; Dose [26]: 300 mg/kg; Activity [27]: 4; Activity [28]: 3; Activity [29]: 4; Activity [30]: 4 |
